A short description of experiment [1]: inhibitors of TNFa-induced NFkB p65 translocation, primary screen, imaging, HUVEC, MLSMR starter and 10KST1 sets (AID 438;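 active means inhibition above 20% together with a positive visual image hit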;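 further: compound added about 3h40 before a 20 min TNFalpha stimulation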;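 on inhibition: signal is the nuclear over cytoplasmic p65 intensity ratio per well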). Particulars: HUVEC TNFa-induced p65 nuclear translocation; cell count: measured here: nuclei count (cytotoxicity indicator), at 2.08 µM; inhibition: at 2 µM, stronger effect = higher value, 0% TNFa-plus-vehicle, 100% no-TNFa wells.
Experiment [2] is described as follows: inhibitors of E-selectin induction by TNFa, primary screen, imaging, HUVEC, immunofluorescence, MLSMR starter and 10KST1 sets (AID 487;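 active means visually confirmed hit in the image check and inhibition above 20%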;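 on inhibition: signal is fraction of cell area covered by stained E-selectin grains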;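 on nuclei count: 100% = median nuclei count of all wells on the same plate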). Particulars: HUVEC TNFalpha-induced E-selectin immunofluorescence imaging, at 2 µM; inhibition: stronger effect = higher value; nuclei count: measured here: cell number, toxicity.
Experiment [3] can be described thus: DUSP6 inhibitors restoring Erk phosphorylation by chemical complementation, primary imaging in DUSP6-transfected HeLa (AID 609;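 active means compounds giving at least 50% inhibition in the cell-based MKP-3 phosphatase rescue imaging test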;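 on inhibition: phospho-Erk level distribution per well compared with pooled transfected vehicle control wells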). Particulars: HeLa MKP-3 transfected, phospho-Erk imaging KS statistic, at 10 µM, cells stimulated with TPA for 15 min.
Experiment [4] deals with Dual specificity protein phosphatase 6 (Homo sapiens) (UniProt Q16828). The experiment is described as above. Particulars: HeLa MKP-3 transfected, phospho-Erk imaging KS statistic; at 10 µM; stronger effect = higher value; cells stimulated with TPA for 15 min.
Chain of Dual specificity protein phosphatase 6 (Homo sapiens) (Q16828 whole entry, looked up): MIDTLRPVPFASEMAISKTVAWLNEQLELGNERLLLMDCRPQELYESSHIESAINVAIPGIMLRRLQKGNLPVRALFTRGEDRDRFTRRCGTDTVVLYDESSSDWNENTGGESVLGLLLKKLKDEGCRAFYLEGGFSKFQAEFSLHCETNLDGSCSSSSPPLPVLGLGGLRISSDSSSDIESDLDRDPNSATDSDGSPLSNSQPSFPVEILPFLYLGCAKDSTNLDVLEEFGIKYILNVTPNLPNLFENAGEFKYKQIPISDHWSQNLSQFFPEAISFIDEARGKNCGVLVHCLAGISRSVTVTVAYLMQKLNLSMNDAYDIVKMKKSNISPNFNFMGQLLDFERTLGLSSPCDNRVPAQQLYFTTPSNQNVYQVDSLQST
The target in experiment [5] is Voltage-gated potassium channel subunit beta-2 (Rattus norvegicus) (UniProt P62483). The experiment in a line: KvBeta enzyme negative modulators, primary screen, biochemical, NADPH fluorescence (AID 622).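 Further: slope of raw intensity against log time taken from 70 to 1610 s.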 Particulars: recombinant KvBeta, 4-cyanobenzaldehyde reduction, at 10 µM, stronger effect = higher value.
Chain of Voltage-gated potassium channel subunit beta-2 (Rattus norvegicus) (P62483 whole entry, looked up): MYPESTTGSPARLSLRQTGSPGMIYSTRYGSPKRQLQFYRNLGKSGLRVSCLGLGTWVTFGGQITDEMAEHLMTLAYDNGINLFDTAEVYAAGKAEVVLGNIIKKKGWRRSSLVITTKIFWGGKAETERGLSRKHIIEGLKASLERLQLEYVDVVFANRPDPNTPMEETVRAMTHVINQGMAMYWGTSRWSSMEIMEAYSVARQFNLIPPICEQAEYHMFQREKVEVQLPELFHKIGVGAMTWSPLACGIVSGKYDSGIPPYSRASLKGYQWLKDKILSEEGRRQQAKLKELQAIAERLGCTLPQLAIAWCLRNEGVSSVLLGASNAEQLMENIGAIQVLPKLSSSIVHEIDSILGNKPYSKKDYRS
Experiment [6] has the same target. Nature of the experiment: KvBeta positive modulators, primary screen, biochemical, NADPH fluorescence (AID 623;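 active means NADPH fluorescence slope more negative than the mean of all samples by about 3 SD, 99.7% confidence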;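 further: fluorescence intensity change per second fitted from 20 to 320 s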). Particulars: Recombinant KvBeta, NADPH fluorescence decrease slope, 10 min; at 10 µM; stronger effect = lower value.
Experiment [7] has as its target Muscarinic acetylcholine receptor M4 (Homo sapiens) (UniProt P08173). Nature of the experiment: compounds altering M4/GIRK thallium flux, either direction, primary screen, M4 allosteric agonist project, cell-based, HEK293 M4/GIRK, BTC-AM (AID 625;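 active means fluorescence slope after compound addition differing from the mean of all tested samples at 99.7% confidence, mostly higher but some lower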;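 further: thallium influx through GIRK channels coupled to M4 in HEK293 cells with BTC-AM dye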). The following applies: at 10 µM, actives lie on both sides. The gist of the method: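 assay system = HEK293 cells with M4 receptor and GIRK channels | medium = pH 7.3 thallium assay buffer | doses = 10 µM final, single point | timing = cells overnight at 37 °C, BTC-AM loading 1 h, reads 2 min total | signal = BTC-AM fluorescence, 1 Hz kinetic reads | read-out = post-addition slope, 15–24 s, of baseline-normalized fluorescence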

Experiment [8] can be described thus: inhibitors of larval lipid processing in zebrafish, primary screen, whole organism, PED6 fluorescence, gall bladder and intestine (AID 686;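 active means a full or partial loss of lipid-probe fluorescence in the fish gall bladder, intestine or both, judged by eye; inactive means no fluorescence loss, or compound toxic to the fish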;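 further: larvae 5 to 7 days old with five fish per well; signal comes from phospholipase A2 cleavage of quenched PED6 carried via bile; overnight exposure to compound and PED6 before scoring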). The following applies: Zebrafish larvae PED6 lipid processing, fluorescence scoring; screened at 20 µM (by protocol). The gist of the method:
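Also added: quenched phospholipase substrate PED6, 100 nM final, ingested by larvae; System: zebrafish larvae, 5-7 d; Quantity: 5 larvae per well; Compound: 20 µM single dose; Schedule: overnight compound and PED6 incubation; Read-out: visual per-well fluorescence inhibition score; Measured by: By-eye fluorescence microscopy; Medium: E3.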

A short description of experiment [9]: inhibitors of Chlamydomonas gravitaxis, primary screen, whole organism, Chlamydomonas reinhardtii, WT vs cilia-less mutant, absorbance, 96-well (AID 463189;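 active means inhibition at or above 50% relative to wild type and mutant plate controls; inactive means inhibition below 50%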;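 further: 0% = wild type cc124 cells in DMSO and 100% = ciliumless bld1 mutant cells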). The following applies: OD600 absorbance, 2 days, at 10 µM, stronger effect = higher value.
[10] abbreviates: measured here: cell density z-score.
[11] abbreviates: measured here: nuclear c-Myc green intensity z-score.
The mark [12] stands for this setting: measured here: nuclear pErk red intensity z-score, stronger effect = higher value.

Molecules are shown by their SMILES. The source made the active and inactive calls.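 How the source made its calls, unless noted: active means fluorescence slope higher than the sample average by over 3 SD (cut at about -0.22 in these data, passing the limit was not always enough); inactive means the rest.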

Chain of Muscarinic acetylcholine receptor M4 (Homo sapiens) (P08173 whole entry, looked up): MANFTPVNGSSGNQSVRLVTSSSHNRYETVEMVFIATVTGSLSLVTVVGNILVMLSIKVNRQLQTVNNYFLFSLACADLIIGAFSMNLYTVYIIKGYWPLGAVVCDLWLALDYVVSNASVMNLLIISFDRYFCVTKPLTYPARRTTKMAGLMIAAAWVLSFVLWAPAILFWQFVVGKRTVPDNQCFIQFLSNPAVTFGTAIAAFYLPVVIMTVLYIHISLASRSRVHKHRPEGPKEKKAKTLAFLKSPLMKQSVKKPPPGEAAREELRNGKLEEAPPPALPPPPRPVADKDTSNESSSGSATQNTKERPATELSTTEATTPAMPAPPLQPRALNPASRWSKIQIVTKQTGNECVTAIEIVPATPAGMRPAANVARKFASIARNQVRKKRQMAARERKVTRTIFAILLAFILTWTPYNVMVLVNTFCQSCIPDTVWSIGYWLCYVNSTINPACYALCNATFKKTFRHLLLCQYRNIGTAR

As for `O=C1CCCN1c1ccc(S(=O)(=O)NCc2ccco2)cc1`, in [1], the cell count is 702. In addition, the inhibition was 3.6% (inactive) in experiment [1], -53.1% (inactive) in [2], 15.9% (inactive) in experiment [4] and 15.5% (inactive) in experiment [9]. The molecule further came in with a nuclei count in experiment [2] of 180%. Besides, the z-score in experiment [3] (setting [10]) is 0.977; in experiment [3] (setting [11]) it was -0.343; in experiment [3] (setting [12]), 1.6. The fluorescence slope in [5] is -0.489 (inactive); in [7] it was 0.00466 (inactive). Besides, the NADPH fluorescence slope in experiment [6] was -3.7e-05 (inactive). The call in [8] was inactive.
As to `Cc1cc(C)n(CC(=O)c2ccccc2)c(=O)c1C#N`, in experiment [1], the cell count was 470. Besides, the inhibition in [1] is -3.8% (inactive); in experiment [2], -112% (inactive); in experiment [4] it was -3.95% (inactive); in [9], -1.97% (inactive). The molecule further came in with a nuclei count in [2] of 157%. In addition, the z-score is -1.09 in experiment [3] (setting [10]), 0.551 in [3] (setting [11]) and 0.941 in experiment [3] (setting [12]). The fluorescence slope is -0.432 (inactive) in experiment [5] and 0.0047 (inactive) in [7]. Besides, the NADPH fluorescence slope in [6] is -4.1e-05 (inactive). In addition, the call in experiment [8] was inactive.
Regarding `O=C(O)CSCC(=O)Nc1ccc(S(=O)(=O)N2CCCCC2)cc1`, the cell count in [1] turned out to be 500. For the same molecule, the inhibition in experiment [1] is -7.8% (inactive); in [2], -62% (inactive); in experiment [4] it was -3.95% (inactive); in experiment [9] it was -4.71% (inactive). Besides, the nuclei count in experiment [2] is 162%. In addition, the z-score in experiment [3] (setting [10]) is 0.13; in [3] (setting [11]), -1.22; in experiment [3] (setting [12]), 0.192. Further, the fluorescence slope was -0.424 (inactive) in [5] and 0.00479 (inactive) in [7]. Further, in experiment [6], the NADPH fluorescence slope is -3.2e-05 (inactive). In experiment [8], the call was inactive.
`N#Cc1cc(Oc2cccc3cccnc23)c(-n2nnc3ccccc32)cc1C#N`: the cell count in experiment [1] came out at 527. Besides, the inhibition in [1] was -0.1% (inactive); in experiment [2], -156% (inactive); in experiment [4], 6.04% (inactive); in experiment [9], 25.9% (inactive). This molecule showed a nuclei count in experiment [2] of 145%. Also, the z-score in [3] (setting [10]) is 2.59; in [3] (setting [11]), -0.877; in experiment [3] (setting [12]), -1.07. For the same molecule, the fluorescence slope in [5] is -0.438 (inactive); in [7] it was 0.0061 (inactive). In addition, in experiment [6], the NADPH fluorescence slope was -2.5e-05 (inactive). Also, the result in experiment [8] was inactive.
For the molecule `CCOC(=O)NC(Nc1sc2c(c1C(N)=O)CCCC2)(C(=O)OCC)C(F)(F)F` (stereo not given), in experiment [1], the cell count was found to be 707. Moreover, the inhibition was -5.7% (inactive) in [1], -51.4% (inactive) in experiment [2], 16.5% (inactive) in experiment [4] and 1.44% (inactive) in [9]. In [2], the nuclei count was found to be 144%. Moreover, the results for the z-score in [3] (setting [10]), in experiment [3] (setting [11]) and in experiment [3] (setting [12]) were 0.203, -0.663 and 1.92, respectively. Also, the fluorescence slope in experiment [5] was -0.448 (inactive); in experiment [7], 0.00659 (inactive). Also, the NADPH fluorescence slope in experiment [6] was -1.9e-05 (inactive). In addition, the call in experiment [8] was inactive.
With `CC(C)OC(=O)CCNc1n[nH]c(=O)[nH]c1=O`, the cell count in experiment [1] was 635. The inhibition in [1] is -4.3% (inactive); in [2], -4.4% (inactive); in [4], -4.27% (inactive); in experiment [9], -8.46% (inactive). In addition, the nuclei count in [2] was determined as 119%. For the same molecule, the z-score in [3] (setting [10]) came out at 0.648; in [3] (setting [11]) it was 0.239; in experiment [3] (setting [12]), 0.621. Further, the fluorescence slope in experiment [5] is -0.499 (inactive); in experiment [7] it was 0.00594 (inactive). Also, in experiment [6], the NADPH fluorescence slope is -0.000105 (inactive). Also, the molecule was classed as inactive in [8].
As for `Cn1c(NCc2cccnc2)nc2c1c(=O)n(Cc1ccccc1F)c(=O)n2C`, the cell count in [1] is 696. Also, the inhibition in [1] was 3% (inactive); in experiment [2], -201% (inactive); in experiment [4] it was 11.9% (inactive); in experiment [9] it was 18.1% (inactive). In experiment [2], this molecule yielded a nuclei count of 167%. Besides, the z-score in experiment [3] (setting [10]) was 0.699; in [3] (setting [11]) it was -0.869; in experiment [3] (setting [12]) it was 1.16. Moreover, the fluorescence slope in [5] is -0.51 (inactive); in experiment [7] it was 0.00566 (inactive). Also, the NADPH fluorescence slope in experiment [6] was -6e-05 (inactive). In addition, the molecule was called inactive in experiment [8].
As to `O=C(CN1C(=O)c2ccccc2S1(=O)=O)NCCSCc1ccco1`, the cell count in experiment [1] amounted to 373. Also, the inhibition in experiment [1] was -5.5% (inactive); in experiment [2], -25.2% (inactive); in experiment [4], 20.2% (inactive); in [9], -7.41% (inactive). In addition, the nuclei count in experiment [2] was determined as 142%. Further, the z-score was 0.363 in experiment [3] (setting [10]), 0.199 in experiment [3] (setting [11]) and 0.301 in experiment [3] (setting [12]). The results for the fluorescence slope in [5] and in [7] were -0.457 (inactive) and 0.00395 (inactive), respectively. In addition, the NADPH fluorescence slope in [6] was -0.000137 (inactive). In addition, the outcome in [8] was inactive.
For `COc1ccc(N2C(=O)CC(N(Cc3ccc(S(N)(=O)=O)cc3)C(C)=O)C2=O)cc1` (stereo not given), the cell count in [1] stood at 550. Further, the inhibition is 4.1% (inactive) in experiment [1], 19.1% (inactive) in experiment [2], 20.2% (inactive) in [4] and 9.88% (inactive) in [9]. Further, the nuclei count in [2] was 126%. The z-score in experiment [3] (setting [10]) was 0.546; in experiment [3] (setting [11]), -0.739; in [3] (setting [12]) it was 0.891. Besides, the results for the fluorescence slope in [5] and in [7] were -0.481 (inactive) and 0.00578 (inactive), respectively. In [6], the NADPH fluorescence slope was -3.2e-05 (inactive). Also, in experiment [8], the molecule was called inactive.
Regarding `CCCCc1nc(NCC2CCCO2)c(C#N)c2c1COC(C)(C)C2` (stereo not given), the cell count in experiment [1] came to 380. The inhibition is -5.9% (inactive) in experiment [1], -69.1% (inactive) in experiment [2], 31.4% (inactive) in experiment [4] and -8.27% (inactive) in experiment [9]. The molecule also gave a nuclei count in experiment [2] of 135%. The z-score is -0.8 in [3] (setting [10]), 1.32 in [3] (setting [11]) and -1.16 in experiment [3] (setting [12]). Also, the fluorescence slope is -0.509 (inactive) in experiment [5] and 0.00404 (inactive) in experiment [7]. In addition, in experiment [6], the NADPH fluorescence slope is -7.2e-05 (inactive). Besides, the call in experiment [8] was inactive.

Broadly, the inhibition is the drop in the measured response relative to a control, in per cent.

(Values after PubChem BioAssay.)
